Values after ≈ are worked out from the molar mass of the structure shown.
What was measured:
Proteus vulgaris = assay: In vitro minimum inhibitory concentration for Proteus vulgaris ATCC 8427; assay type: functional
Summary of the method: (§1)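 Serial 2-fold agar dilution in Mueller Hinton medium, run alongside a reference quinolone. Inoculum adjusted to 10⁸ cfu/mL; compound range 0.007–16 μg/mL.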

Bacillus subtilis = assay: In vitro minimum inhibitory concentration for Bacillus subtilis ATCC 6633; assay type: functional; summary of the method: as §1
Enterococcus faecalis [1] = assay: In vitro minimum inhibitory concentration for Streptococcus faecalis ATCC 10541; assay type: functional; summary of the method: as §1
Bacillus cereus = assay: In vitro minimum inhibitory concentration for Bacillus cereus ATCC 11778; assay type: functional; summary of the method: as §1
[2] = HPLC capacity factor (k'); assay type: ADME
Summary of the method: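 Ion-pair reversed-phase HPLC on ODS-2 (10 μm) at 45 °C. Mobile phase: 10 mM sodium heptanesulfonate plus 50 mM KH2PO4 (pH 3.5)–methanol 45:55, 1 mL/min. Samples at 100 μg/mL in DMF, injected in duplicate, UV 280 nm. k' = (tR − t0)/t0.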

[3] = tested on: Staphylococcus epidermidis; assay: In vitro minimum inhibitory concentration for Staphylococcus epidermidis ATCC 155-1; assay type: functional; summary of the method: as §1
[4] = Solubility (buffer pH 7.4); assay type: physicochemical; conditions: read-out: S
Summary of the method: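 Excess solid shaken in 0.05 M phosphate buffer pH 7.4 for 24 h at 25 °C. Suspension filtered through 0.22 μm, discarding the first portion. Filtrate diluted in 0.1 N HCl or 0.1 N NaOH and read by UV at the compound's absorbance maximum.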

Staphylococcus aureus = assay: In vitro minimum inhibitory concentration for Staphylococcus aureus ATCC 25178; assay type: functional; summary of the method: as §1
[5] = AUC (0-4 hr) ug/ml/h; assay type: ADME, cell-free; set-up: time < 4 hr; concentration or dose not given beside the values; conditions: plasma
Summary of the method: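 Mice dosed once orally at 50 mg/kg; blood taken from groups of six mice at 0.5, 1, 2 and 4 h. Serum drug assayed by disk agar diffusion bioassay (Bacillus subtilis ATCC 6633 on Seed Agar, 37 °C, 18 h), giving total activity.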

Mus musculus [6] = assay: Evaluation of efficacy on systemic infections Staphylococcus aureus HS-93, after oral administration in mice; assay type: functional
Summary of the method: (§2)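 Single oral dose given immediately after infection, one of four doses per group, chosen from in vitro activity. Survival scored after one week. ED50 (total mg/kg protecting 50%) interpolated from survival rates.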

Morganella morganii = assay: In vitro minimum inhibitory concentration for Morganella morganii ATCC 8019; assay type: functional; summary of the method: as §1
Escherichia coli = assay: In vitro minimum inhibitory concentration for Escherichia coli ATCC 10799; assay type: functional; summary of the method: as §1
[7] = Measured ionization constant (pKa); assay type: physicochemical; conditions: read-out: pKa1
Summary of the method: (§3)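 Spectrophotometric titration at 20 ± 1 °C, 0.1 M ionic strength, pH varied with H2SO4 or NaOH made up in the compound stock. Absorbance followed at compound-specific wavelengths chosen from 200–400 nm scans. pKa1 and pKa2 taken as the inflection points of the two-step absorbance vs pH curve.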

Enterobacter cloacae = assay: In vitro minimum inhibitory concentration for Enterobacter cloacae ATCC 23355; assay type: functional
Mus musculus [8] = assay: Evaluation of efficacy on systemic infections Escherichia coli HM-42, after oral administration in mice; assay type: functional; summary of the method: as §2
Mus musculus [9] = assay: Evaluation of efficacy on systemic infections Pseudomonas aeruginosa HS-116, after oral administration in mice; assay type: functional; summary of the method: as §2
Klebsiella pneumoniae = assay: In vitro minimum inhibitory concentration to inhibit Klebsiella pneumoniae ATCC 10031; assay type: functional; summary of the method: as §1
Pseudomonas aeruginosa = assay: In vitro minimum inhibitory concentration for Pseudomonas aeruginosa ATCC 10145; assay type: functional; summary of the method: as §1
[10] = Dissociation constant (pKa); assay type: physicochemical; conditions: read-out: pKa2; summary of the method: as §3
Enterococcus faecalis [11] = assay: microbe, parasite or virus in culture; conditions: ATCC 10541
[12] = Measured inonisation constant (pKa); assay type: physicochemical; conditions: read-out: pKa2; summary of the method: as §3

Row | SMILES | MIC (Proteus vulgaris) [µg/mL] | MIC (Bacillus subtilis) [µg/mL] | MIC (Enterococcus faecalis [1]) [µg/mL] | MIC (Bacillus cereus) [µg/mL] | Log k' [2] | MIC [3] [µg/mL] | solubility [4] [µg/mL] | MIC (Staphylococcus aureus) [µg/mL] | AUC [5] [ng·h/mL] | MIC (Morganella morganii) [µg/mL] | MIC (Escherichia coli) [µg/mL] | pKa [7] | MIC (Enterobacter cloacae) [µg/mL] | MIC (Klebsiella pneumoniae) [µg/mL] | MIC (Pseudomonas aeruginosa) [µg/mL] | pKa [10] | ED50 (Mus musculus [6]) [mg/kg] | ED50 (Mus musculus [8]) [mg/kg] | ED50 (Mus musculus [9]) [mg/kg] | also measured
1 | O=C(O)c1cn(C2CC2)c2cc(N3CCNCC3)c(F)cc2c1=O [CIPROFLOXACIN] | 0.06 (≈ 0.181 µM) | 0.06 (≈ 0.181 µM) |  | 0.25 (≈ 0.754 µM) |  | 0.5 (≈ 1.51 µM) |  | 0.25 (≈ 0.754 µM) | 2300 | 0.06 (≈ 0.181 µM) |  |  |  |  | 0.12 (≈ 0.362 µM) |  | 45.1 | 3 | 70.3 | MIC (Enterococcus faecalis [11]): 0.5 µg/mL (≈ 1.51 µM)
2 | C[C@H]1[C@H](N)CN1c1nc2c(cc1F)c(=O)c(C(=O)O)cn2C1CC1 | 0.06 (≈ 0.181 µM) | 0.03 (≈ 0.0903 µM) | 0.25 (≈ 0.752 µM) | 0.06 (≈ 0.181 µM) | -0.0304 | 0.12 (≈ 0.361 µM) | 20.3 (≈ 61.1 µM) | 0.12 (≈ 0.361 µM) | 27200 | 0.03 (≈ 0.0903 µM) | 0.03 (≈ 0.0903 µM) | 6.26 | 0.03 (≈ 0.0903 µM) | 0.03 (≈ 0.0903 µM) | 0.5 (≈ 1.5 µM) | 8.31 | 13.8 | 3.5 | 95.4 | 
3 | CCNC1CN(c2cc3c(cc2F)c(=O)c(C(=O)O)cn3C2CC2)C1 |  |  |  |  |  |  |  |  |  |  |  | 6.48 |  |  |  |  |  |  |  | pKa [12]: 8.62

More lines, main results first:

Row | MIC (Proteus vulgaris) [µg/mL] | MIC (Bacillus subtilis) [µg/mL] | MIC (Enterococcus faecalis [1]) [µg/mL] | MIC (Bacillus cereus) [µg/mL] | Log k' [2] | MIC [3] [µg/mL] | solubility [4] [µg/mL] | MIC (Staphylococcus aureus) [µg/mL] | AUC [5] [ng·h/mL] | MIC (Morganella morganii) [µg/mL] | MIC (Escherichia coli) [µg/mL] | pKa [7] | MIC (Enterobacter cloacae) [µg/mL] | MIC (Klebsiella pneumoniae) [µg/mL] | MIC (Pseudomonas aeruginosa) [µg/mL] | pKa [10] | SMILES | ED50 (Mus musculus [6]) [mg/kg] | ED50 (Mus musculus [8]) [mg/kg] | ED50 (Mus musculus [9]) [mg/kg] | also measured
4 | 0.12 (≈ 0.33 µM) | 0.03 (≈ 0.0826 µM) | 0.5 (≈ 1.38 µM) | 0.06 (≈ 0.165 µM) | 0.292 | 0.06 (≈ 0.165 µM) | 13.1 (≈ 36.1 µM) | 0.06 (≈ 0.165 µM) | 20800 | 0.06 (≈ 0.165 µM) | 0.06 (≈ 0.165 µM) | 6.13 | 0.03 (≈ 0.0826 µM) | 0.03 (≈ 0.0826 µM) | 0.5 (≈ 1.38 µM) | 8.5 | CN[C@H]1CN(c2c(F)cc3c(=O)c(C(=O)O)cn(C4CC4)c3c2F)[C@@H]1C | 11.2 | 2.3 | 70.5 | 
5 | 0.12 (≈ 0.347 µM) | 0.03 (≈ 0.0869 µM) | 0.25 (≈ 0.724 µM) | 0.12 (≈ 0.347 µM) | 0.179 | 0.06 (≈ 0.174 µM) | 9.2 (≈ 26.6 µM) | 0.12 (≈ 0.347 µM) | 10300 | 0.06 (≈ 0.174 µM) | 0.06 (≈ 0.174 µM) | 6.5 | 0.03 (≈ 0.0869 µM) | 0.03 (≈ 0.0869 µM) | 0.5 (≈ 1.45 µM) | 8.6 | CN[C@H]1CN(c2cc3c(cc2F)c(=O)c(C(=O)O)cn3C2CC2)[C@@H]1C | 23.3 | 2 | 80.4 | 
6 | 0.03 (≈ 0.082 µM) | 0.03 (≈ 0.082 µM) | 0.06 (≈ 0.164 µM) | 0.03 (≈ 0.082 µM) | 0.1361 | 0.03 (≈ 0.082 µM) | 12 (≈ 32.8 µM) | 0.03 (≈ 0.082 µM) | 5200 | 0.03 (≈ 0.082 µM) | 0.007 (≈ 0.0191 µM) | 6.04 | 0.03 (≈ 0.082 µM) | 0.007 (≈ 0.0191 µM) | 0.12 (≈ 0.328 µM) | 8.47 | C[C@H]1[C@H](N)CN1c1c(F)cc2c(=O)c(C(=O)O)cn(C3CC3)c2c1Cl | 9.6 | 2.8 | 38 | 

From ChEMBL document CHEMBL1127424, “7-azetidinylquinolones as antibacterial agents. 2. Synthesis and biological activity of 7-(2,3-disubstituted-1-azetidinyl)-4-oxoquinoline- and -1,8-naphthyridine-3-carboxylic acids. Properties and structure-activity relationships of quinolones with an azetidine moiety” (J Med Chem, 1994)
